Test results: ChEMBL document CHEMBL2177000, “Pharmacokinetic optimization of class-selective histone deacetylase inhibitors and identification of associated candidate predictive biomarkers of hepatocellular carcinoma tumor response” (J Med Chem, 2012)
Converted amounts (≈) assume the structure as drawn. The source made the active and inactive calls. No cut-off for these calls is given here.

Assays:
[1] = Oral bioavailability in BALB/C mouse at 10 mg/kg by LC-MS/MS method; assay type: ADME, organism-based; conditions: BALB/C, in vivo
Outline: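 Bioavailability from single-dose iv (2 mg/kg, 5% DMSO/40% PEG400/55% saline) and oral gavage (10 mg/kg, 0.445% microcrystalline cellulose microsuspension) studies in BALB/C nude mice (N = 16 per arm); plasma at eight (po) or nine (iv) time points, LC-MS/MS, noncompartmental analysis.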

SGC-7901 [2] = assay type: functional, Homo sapiens
Mus musculus [3] = test: Cmax in BALB/C mouse at 10 mg/kg, po or 2 mg/kg, iv by LC-MS/MS method; assay type: ADME, organism-based; conditions: in vivo
Outline: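 Female-unspecified BALB/C nude mice (15−20 g, N = 16 per arm); iv bolus 2 mg/kg in 5% DMSO/40% PEG400/55% saline and/or oral gavage 10 mg/kg as 0.445% microcrystalline cellulose microsuspension. Blood sampled at nine (iv) or eight (po) time points into sodium heparin tubes; plasma by LC-MS/MS; noncompartmental analysis.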

SMMC-7721 [4] = test: Induction of apoptosis in human SMMC-7721 cells assessed as early apoptotic cell level at 5 uM incubated for 48 hrs by FITC/Annexin V staining based flow cytometry (reference value: 2.61%)
Mus musculus [5] = test: Toxicity in human Bel7404 cells xenografted BALB/C mouse assessed as body weight loss at 50 mg/kg, po qd for 4 weeks; conditions: in vivo, 672 h
[6] = Solubility in 50 mM phosphate buffer at pH 6.5 by HPLC method; assay type: physicochemical
Outline: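 10 mM DMSO stock dried, residue redissolved in 50 mM phosphate buffer pH 6.5, stirred 1 h and shaken 2 h, left overnight, filtered and analysed by HPLC against calibration standards of 50−500 μM diluted from the DMSO stock.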

SMMC-7721 [7] = assay type: functional, Homo sapiens
SMMC-7721 [8] = test: Induction of apoptosis in human SMMC-7721 cells assessed as necrotic cell level at 5 uM incubated for 48 hrs by FITC/Annexin V staining based flow cytometry (reference value: 2.31%)
BEL-7404 = test: Antitumor activity against human BEL-7404 cells xenografted in BALB/C mouse assessed as tumor growth inhibition at 100 mg/kg, po administered every other day for 4 weeks; conditions: BEL-7404, po, 672 h, read-out: TGI
[9] = Clearance in mouse liver microsomes at 1 uM incubated for 10 mins by LC-MS/MS method; assay type: ADME, Microsome
Outline: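 Liver microsomes (human or mouse, 0.5 mg/mL) in 100 mM potassium phosphate pH 7.4 with 1 μM compound, prewarmed 10 min at 37 °C, started with NADPH (10 mM); stopped at 0, 3, 6, 9, 15, 30 min with ice-cold methanol containing tolbutamide internal standard; LC-MS/MS. Hepatic clearance (mL/min/kg) calculated from intrinsic clearance.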

Mus musculus [10] = test: Up-regulation of TIMP3 gene expression in human hepatocellular carcinoma patient tumor xenografted in BALB/C mouse at 100 mg/kg, po administered every other day for 4 weeks by […]; assay type: functional, organism-based; parameters: dose 100 mg/kg
Outline: (§1)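 Patient HCC tumor fragments (3 × 3 × 3 mm3) implanted subcutaneously in female BALB/c nu/nu mice; at ~200 (150−250) mm3 dosed orally Q2D 100 mpk in 15% Kleptose pH 4.5 tartaric buffer for about four weeks. Tumor RNA (TRIzol, DNase I) run on 22-gene qRT-PCR array, normalized to GAPDH/β-glucuronidase by ΔCt, fold change versus day 0.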

SGC-7901 [11] = test: Inhibition of Class 1 histone deacetylase in human SGC7901 cells assessed as histone H3 acetylation at 0.6 to 5 uM incubated for 24 hrs by Western blot method; assay type: cell-based
Outline: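 SGC-7901 cells (1 × 10^6) seeded overnight, treated 24 h at indicated concentrations; lysed on ice with protease inhibitor, 15 000 g supernatant; 30 μg protein by SDS-PAGE, nitrocellulose, antibody probing for acetylated histone H3 and p21, ECL detection.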

Mus musculus [12] = test: Down-regulation of WNT5A gene expression in human hepatocellular carcinoma patient tumor xenografted in BALB/C mouse at 100 mg/kg, po administered every other day for 4 weeks by […]; assay type: functional, organism-based; parameters: dose 100 mg/kg
Outline: (§2)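 Patient-derived HCC xenografts dosed 100 mpk Q2D PO; tumor total RNA (TRIzol, DNase I treated, column-purified) run on a customized 22-gene qRT-PCR array; ΔCt against mean of GAPDH and β-glucuronidase, fold-change relative to day 0 (pre-treatment).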

SGC-7901 [13] = test: Induction of cell cycle arrest in human SGC7901 cells assessed as reduction in accumulation at S phase incubated for 24 hrs by flow cytometry; assay type: functional, cell-based
Outline: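 SGC-7901 cells (1 × 10^5, about 50% confluent) treated 24 h with a concentration series; fixed in chilled 70% ethanol 1 h at 4 °C, stained 1 h at room temperature with propidium iodide (50 μg/mL) plus RNase A and 0.05% Triton X-100; analysed by flow cytometry.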

Mus musculus [14] = test: Up-regulation of CDKN1C gene expression in human hepatocellular carcinoma patient tumor xenografted in BALB/C mouse at 100 mg/kg, po administered every other day for 4 weeks by […]; assay type: functional, organism-based; parameters: dose 100 mg/kg; outline: as §1
Mus musculus [15] = test: Down-regulation of CFLAR gene expression in human hepatocellular carcinoma patient tumor xenografted in BALB/C mouse at 100 mg/kg, po administered every other day for 4 weeks by […]; assay type: functional, organism-based; parameters: dose 100 mg/kg; outline: as §2
Mus musculus [16] = test: Up-regulation of SOCS1 gene expression in human hepatocellular carcinoma patient tumor xenografted in BALB/C mouse at 100 mg/kg, po administered every other day for 4 weeks by […]; assay type: functional, organism-based; parameters: dose 100 mg/kg; outline: as §1
Mus musculus [17] = test: Up-regulation of SPINT2 gene expression in human hepatocellular carcinoma patient tumor xenografted in BALB/C mouse at 100 mg/kg, po administered every other day for 4 weeks by […]; assay type: functional, organism-based; parameters: dose 100 mg/kg; outline: as §1
Mus musculus [18] = test: Inhibition of Class 1 histone deacetylase in human Bel7404 cells xenografted BALB/C mouse assessed as induction of histone H3 acetylation at 50 mg/kg, po qd for 4 weeks by Western blot method; conditions: Bel-7404
Mus musculus [19] = test: Up-regulation of CDKN1A gene expression in human hepatocellular carcinoma patient tumor xenografted in BALB/C mouse at 100 mg/kg, po administered every other day for 4 weeks by […]; assay type: functional, organism-based; parameters: dose 100 mg/kg; outline: as §1
Mus musculus [20] = test: Up-regulation of CTGF gene expression in human hepatocellular carcinoma patient tumor xenografted in BALB/C mouse at 100 mg/kg, po administered every other day for 4 weeks by […]; assay type: functional, organism-based; parameters: dose 100 mg/kg; outline: as §1
Mus musculus [21] = test: Up-regulation of CDKN2A gene expression in human hepatocellular carcinoma patient tumor xenografted in BALB/C mouse at 100 mg/kg, po administered every other day for 4 weeks by […]; assay type: functional, organism-based; parameters: dose 100 mg/kg; outline: as §1

Compound CN1C[C@@H](C(=O)Nc2ccc(Cl)cc2)[C@H](c2ccc(/C=C/C(=O)Nc3ccccc3N)cc2)C1 has a bioavailability [1] of 89%.

Work on CN1C[C@H](C(=O)Nc2ccc(Cl)cc2)[C@@H](c2ccc(/C=C/C(=O)Nc3ccccc3N)cc2)C1 [listing 1 of 2 here] yielded a GI90 (SGC-7901 [2]) of 1400 nM, a Cmax (Mus musculus [3]) of 893 ng/mL and an Activity (SMMC-7721 [4]) of 3.56%. For the same compound, the Activity (Mus musculus [5]) was under 10%, the solubility [6] was 136 µg/mL (≈ 286 µM) and the GI90 (SMMC-7721 [7]) was 1900 nM. The Activity (SMMC-7721 [8]) was 15.41% and the inhibition in vivo at 100 mg/kg (BEL-7404) was over 60%.

With CN1C[C@H](C(=O)Nc2ccc(Cl)cc2)[C@@H](c2ccc(/C=C/C(=O)Nc3ccccc3N)cc2F)C1 (racemic) the CLhep predicted at 1 µM [9] was 36 mL/min/kg and the bioavailability [1] was 49%.

With CN1C[C@H](C(=O)Nc2ccc(Cl)cc2)[C@@H](c2ccc(/C=C/C(=O)Nc3ccccc3N)cc2)C1 [listing 2 of 2 here] the Activity (Mus musculus [10]) was “Active”, the inhibition (SGC-7901 [11]) was “Dose-dependent effect” and the Activity (Mus musculus [12]) was “Active”. For the same compound, the Activity (SGC-7901 [13]) was “Dose-dependent effect”, the Activity (Mus musculus [14]) was “Active” and the Activity (Mus musculus [15]) was “Active”. For the same compound, the Activity (Mus musculus [16]) was “Active”, the Activity (Mus musculus [17]) was “inactive” and the inhibition (Mus musculus [18]) was “Active”. For the same compound, the Activity (Mus musculus [19]) was “Active”, the Activity (Mus musculus [20]) was “Active” and the Activity (Mus musculus [21]) was “inactive”.
